Reference: ChEMBL document CHEMBL5154669, “G-Quadruplex DNA as a Target in Pathogenic Bacteria: Efficacy of an Extended Naphthalene Diimide Ligand and Its Mode of Action” (J Med Chem, 2022)

Key:
Staphylococcus aureus [1] = experiment: Antibacterial activity against Staphylococcus aureus LMG 15975 assessed as inhibition of bacterial growth incubated for 20 hrs by CLSI based broth microdilution method; type: functional
In short: (§1)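 Broth microdilution in cation-adjusted Mueller-Hinton broth following CLSI guidelines. DMSO stocks were at 10 mM; compounds were twofold serially diluted over 128 to 2 μM. The inoculum was at 5 × 10⁵, prepared from colonies grown 20 h at 37 °C and adjusted to 0.5 McFarland. Plates ran 20 h at 37 °C with OD600 read-out. MIC was the lowest concentration inhibiting visible growth, in triplicate.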

Pseudomonas aeruginosa = experiment: Antibacterial activity against Pseudomonas aeruginosa LMG 6395 assessed as inhibition of bacterial growth incubated for 20 hrs by CLSI based broth microdilution method; type: functional; in short: as §1
Escherichia coli = experiment: Antibacterial activity against Escherichia coli LMG 8223 infected in Galleria mellonella assessed as survival at 5 to 10 mg/kg after 5 days; type: functional; conditions: dose 5-10 mg/kg, time 5 day
In short: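 Larvae, 20 per group, were infected with 10 µL of saline-washed bacteria into the left proleg: E. coli at 10⁶ CFU/worm and S. aureus at 10⁵ CFU/worm. After 1 h at 37 °C, the compound (5 or 10 mg/kg) was injected into the last right proleg. Controls were meropenem 5 mg/kg (E. coli), rifampicin 10 mg/kg (S. aureus) and NaCl 0.9%. Mortality was followed over 5 d at 37 °C.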

Enterococcus faecium [2] = experiment: Antibacterial activity against Enterococcus faecium LMG 16003; type: functional, organism-based; conditions: DDE = dose-dependent effect
In short: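 Cultures were inoculated at 2% and grown at 37 °C, with OD600 read every 5 min for 8 h. NDI-10 was added at exponential-phase onset (~3 h). Concentrations were 32, 16, 8 and 4 μM for E. coli, and 16, 8, 4 and […] μM for the Gram-positive strains.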

Enterococcus faecalis [3] = experiment: Antibacterial activity against Enterococcus faecalis LMG 16216 assessed as inhibition of bacterial growth incubated for 20 hrs by CLSI based broth microdilution method; type: functional; in short: as §1
Staphylococcus aureus [4] = experiment: Antibacterial activity against Staphylococcus aureus LMG 10147 assessed as inhibition of bacterial growth incubated for 20 hrs by CLSI based broth microdilution method; type: functional; in short: as §1
Acinetobacter baumannii = experiment: Antibacterial activity against Acinetobacter baumannii LMG 01041 assessed as inhibition of bacterial growth incubated for 20 hrs by CLSI based broth microdilution method; type: functional; in short: as §1
Klebsiella aerogenes [5] = experiment: Bacteriostatic activity against Enterobacter aerogenes LMG 02094 assessed as inhibition of bacterial growth; type: functional
In short: (§2)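 A standard MIC plate (128–2 μM, cMHB, 20 h, 37 °C) was read at OD600. Each well then seeded at 10% a fresh compound-free cMHB plate, grown another 20 h at 37 °C and read at OD600. No growth at the same concentration in both plates counted as bactericidal. Growth above the MIC counted as bacteriostatic. Done in triplicate.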

Staphylococcus aureus [6] = experiment: Antibacterial activity against Staphylococcus aureus LMG 8224 infected in Galleria mellonella assessed as survival at 5 to 10 mg/kg after 3 days; conditions: dose 5-10 mg/kg, time 3 day
Enterobacter cloacae = experiment: Bactericidal activity against Enterobacter cloacae LMG 02783 assessed as inhibition of bacterial growth; type: functional; in short: as §2
Klebsiella pneumoniae [7] = experiment: Bactericidal activity against Klebsiella pneumoniae LMG 20218 assessed as inhibition of bacterial growth; type: functional; in short: as §2
Staphylococcus aureus [8] = experiment: Antibacterial activity against Staphylococcus aureus LMG 8224 assessed as inhibition of bacterial growth incubated for 20 hrs by CLSI based broth microdilution method; type: functional; in short: as §1
DNA [9] = experiment: Stabilization of Staphylococcus aureus in G-quadruplex DNA GGA AGG AGG GGT GAC AGG G assessed as change in melting temperature at 10 uM incubated for 16 hrs by […]; type: nucleic-acid assay
In short: (§3)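 Readout was CD melting, not FRET: 2.5 μM oligonucleotide in 10 mM lithium cacodylate pH 7.4 with KCl set per sequence (initial Tm 60-70 °C). Annealed 95 °C 5 min, cooled to room temperature over 4 h, then ligand 10 μM (4 equiv) equilibrated 16 h at 20 °C. Ellipticity at 260 nm tracked every 0.1 °C, 20-95 °C at 5 °C/min; Tm by van't Hoff two-state fit.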

DNA [10] = experiment: Stabilization of Staphylococcus aureus in G Quadruplex DNA GGGGCTAATTGGGGCTGGTGG assessed as melting at 10 uM incubated for 16 hrs temperature by […]; type: nucleic-acid assay; in short: as §3
Klebsiella aerogenes [11] = experiment: Antimicrobial activity against Enterobacter aerogenes LMG 02094 assessed as inhibition of bacterial growth in presence of D11 incubated for 20 hrs; conditions: LMG 02094, 20 h
Salmonella enterica [12] = experiment: Antibacterial activity against Salmonella enterica LMG 07233 assessed as inhibition of bacterial growth incubated for 20 hrs by CLSI based broth microdilution method; type: functional; in short: as §1
Salmonella enterica [13] = experiment: Bacteriostatic activity against Salmonella enterica LMG 07233 assessed as inhibition of bacterial growth; type: functional; in short: as §2
Salmonella enterica [14] = experiment: Antimicrobial activity against Salmonella enterica LMG 07233 assessed as inhibition of bacterial growth in presence of D11 incubated for 20 hrs; conditions: LMG 07233, 20 h
Bacillus cereus [15] = experiment: Bacteriostatic activity against Bacillus cereus ATCC 10987 assessed as inhibition of bacterial growth; type: functional; in short: as §2
Enterococcus faecium [16] = experiment: Antibacterial activity against Enterococcus faecium LMG 16003 assessed as inhibition of bacterial growth incubated for 20 hrs by CLSI based broth microdilution method; type: functional; in short: as §1
DNA [17] = experiment: Stabilization of Staphylococcus aureus in G-quadruplex DNA GGGTTTGGGGCGGCGGTTGG assessed as melting temperature at 10 uM incubated for 16 hrs by […]; type: nucleic-acid assay; in short: as §3
Enterococcus faecalis [18] = experiment: Antimicrobial activity against Enterococcus faecalis V583 assessed as inhibition of bacterial growth in presence of D11 incubated for 20 hrs; conditions: V583, 20 h
Enterococcus faecium [19] = experiment: Bacteriostatic activity against Enterococcus faecium LMG 16003 assessed as inhibition of bacterial growth; type: functional; in short: as §2
Bacillus cereus [20] = experiment: Antibacterial activity against Bacillus cereus ATCC 10987 assessed as inhibition of bacterial growth incubated for 20 hrs by CLSI based broth microdilution method; type: functional; in short: as §1
Enterococcus faecium [21] = experiment: Antimicrobial activity against Enterococcus faecium LMG 16003 assessed as inhibition of bacterial growth in presence of D11 incubated for 20 hrs; conditions: LMG 16003, 20 h
Staphylococcus aureus [22] = experiment: Antimicrobial activity against Staphylococcus aureus LMG 8224 assessed as inhibition of bacterial growth in presence of D11 incubated for 20 hrs; conditions: LMG 8224, 20 h
Klebsiella aerogenes [23] = experiment: Antibacterial activity against Enterobacter aerogenes LMG 02094 assessed as inhibition of bacterial growth incubated for 20 hrs by CLSI based broth microdilution method; type: functional; in short: as §1
Klebsiella pneumoniae [24] = experiment: Antibacterial activity against Klebsiella pneumoniae LMG 20218 assessed as inhibition of bacterial growth incubated for 20 hrs by CLSI based broth microdilution method; type: functional; in short: as §1

## CN(C)CCCn1c(=O)c2ccc3c(=O)n(CCCN(C)C)c(=O)c4c5[nH]c6ccccc6[nH]c5c(c1=O)c2c34.O=C(O)C(F)(F)F.O=C(O)C(F)(F)F
Staphylococcus aureus [1]
  MIC: 16 µM
Pseudomonas aeruginosa
  MIC: 128 µM
Escherichia coli
  Activity: 90%
Enterococcus faecium [2]
  Activity: Dde
Enterococcus faecalis [3]
  MIC: 4 µM
Staphylococcus aureus [4]
  MIC: 16 µM
Acinetobacter baumannii
  MIC: 64 µM
Klebsiella aerogenes [5]
  MIC: > 128 µM
Staphylococcus aureus [6]
  Activity: 70%
Enterobacter cloacae
  MIC: 8 µM
Klebsiella pneumoniae [7]
  MIC: > 128 µM
Staphylococcus aureus [8]
  MIC: 16 µM
DNA [9]
  ΔTm: > 30.8 °C
DNA [10]
  Tm: 88.3 °C
Klebsiella aerogenes [11]
  MIC: 8 µM
Salmonella enterica [12]
  MIC: 64 µM
Salmonella enterica [13]
  MIC: 128 µM
Salmonella enterica [14]
  MIC: < 0.5 µM
Bacillus cereus [15]
  MIC: 64 µM
Enterococcus faecium [16]
  MIC: 4 µM
DNA [17]
  Tm: > 95 °C
Enterococcus faecalis [18]
  MIC: 4 µM
Enterococcus faecium [19]
  MIC: 32 µM
Bacillus cereus [20]
  MIC: 8 µM
Enterococcus faecium [21]
  MIC: 4 µM
Staphylococcus aureus [22]
  MIC: 16 µM
Klebsiella aerogenes [23]
  MIC: 32 µM
Klebsiella pneumoniae [24]
  MIC: > 128 µM
